Data taken from publication PMC6510378 (Clinical and Translational Science, 2019).

Columns and labels:
11β‐HSD2 = conditions: at concentrations < 3,000 nM; ref Internal study reports 3662‐PH‐0001 and 3662‐PH‐0001‐0004; cited from earlier work
11β‐HSD1 = 11β‐HSD1 (Homo sapiens, UniProt P28845); assay: Urine 11β-HSD1 activity; type: in vivo
Summary of the method: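 Hepatic 11β-HSD1 activity was taken as the urinary ratio of (5α + 5β)-tetrahydrocortisol to tetrahydrocortisone. In the single-dose study, urine was collected predose to 72 h. In the high-dose multiple-dose part, cumulative amounts excreted were measured on days 1 and 18. In the low-dose part, first morning void samples were used, with baseline on day –1 and follow-up through days 16–21 and day 28.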

[1] = Safety and tolerability, MAD study; type: in vivo, human; conditions: for Any TEAE / Drug-related TEAE / Number of TEAEs / Number of drug-related TEAEs / TEAE: Constipation / TEAE: Gastrointestinal disorders / TEAE: General disorders and administration site conditions / TEAE: Headache / TEAE: Medical device site reaction / TEAE: Nervous system disorders / TEAE: Skin and subcutaneous tissue disorders: MAD study
Summary of the method: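 Safety was assessed from treatment-emergent adverse events: nature, frequency, severity, onset/offset and relatedness to study drug, coded by MedDRA system organ class. Also assessed were haematology, serum chemistry, urinalysis, physical examination with vital signs, and ECGs. CNS scales used were Bond and Lader VAS, ARCI-49 and Profile of Mood States. Data were summarized descriptively.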

human 11β‐HSD1 = conditions: competitive binding; ref Internal study reports 3662‐PH‐0001 and 3662‐PH‐0001‐0004; cited from earlier work
[2] = SAD study plasma PK, single oral dose, healthy young subjects; type: in vivo, human; conditions: for Cmax / Tmax / AUC(0-inf) / half-life: human, plasma, po; for AUC(0-inf): AUCinf; for half-life: t½
Summary of the method: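 Healthy adults aged 18–55, randomized 6 active : 2 placebo per cohort, received a single fasted oral dose (1–60 mg) with 240 mL water. Serial blood was drawn predose to 72 h, plus 96 and 120 h in the 6, 30 and 60 mg cohorts. Plasma drug was measured by validated HPLC-MS/MS, with below-limit values set to zero. Dose proportionality used a power model on log-transformed dose.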

[3] = mice, available in vivo pharmacology data; cited from earlier work
[4] = 3 mg, Median, single oral dose 3 mg, n=6
[5] = 3 mg, Min–max, single oral dose 3 mg, n=6
[6] = 6 mg, Mean (SD), single oral dose 6 mg, n=6
[7] = 6 mg, Median, single oral dose 6 mg, n=6
[8] = 6 mg, Min–max, single oral dose 6 mg, n=6
[9] = 10 mg, Mean (SD), single oral dose 10 mg, n=3
[10] = 10 mg, Median, single oral dose 10 mg, n=3
[11] = 10 mg, Min–max, single oral dose 10 mg, n=3
[12] = 10 mg, Median, single oral dose 10 mg, n=6
[13] = 10 mg, Min–max, single oral dose 10 mg, n=6
[14] = 30 mg, Mean (SD), single oral dose 30 mg, n=6
[15] = 30 mg, Median, single oral dose 30 mg, n=6
[16] = 30 mg, Min–max, single oral dose 30 mg, n=6
[17] = 60 mg, Mean (SD), single oral dose 60 mg, n=6
[18] = 60 mg, Median, single oral dose 60 mg, n=6
[19] = 60 mg, Min–max, single oral dose 60 mg, n=6

11β‐HSD1, sequence (P28845 whole entry): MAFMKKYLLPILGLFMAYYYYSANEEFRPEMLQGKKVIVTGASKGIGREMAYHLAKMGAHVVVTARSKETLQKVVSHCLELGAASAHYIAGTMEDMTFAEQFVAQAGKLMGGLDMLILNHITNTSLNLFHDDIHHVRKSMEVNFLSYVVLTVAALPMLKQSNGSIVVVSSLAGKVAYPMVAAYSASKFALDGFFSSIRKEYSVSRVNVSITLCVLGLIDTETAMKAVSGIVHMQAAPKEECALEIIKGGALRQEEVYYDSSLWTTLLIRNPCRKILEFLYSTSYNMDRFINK

In the case of Cn1c(-c2ccc(C(N)=O)cc2F)nnc1C(C)(C)Oc1c(F)cc(Cl)cc1F [ASP3662], the “inhibition of 11β‐HSD2” value (11β‐HSD2) is given as “no inhibition”, the “return of 11β‐HSD1 activity to baseline” value (11β‐HSD1; 16 days after discontinuation of multiple doses, even lowest dose 0.2 mg) is given as “incomplete” and the “dose achieving full inhibition of peripheral 11β‐HSD1” value (11β‐HSD1; clinical PD data referred to in the dose rationale) is given as 3 mg. The “dose achieving full inhibition of 11β‐HSD1” value (11β‐HSD1; multiple daily doses) was no less than 2 mg, the “11β‐HSD1 activity ratio at maximal inhibition” value (11β‐HSD1; nadir at doses of 2 mg and above) was ~ 0.1 ratio and the “subjects with TEAE headache” value ([1]; MAD part 2, 0.2 mg) was 2 n. For the same molecule, the “subjects with TEAE headache” value ([1]; MAD part 2, 0.4 mg) was 1 n, the “subjects with TEAE headache” value ([1]; MAD part 2, 0.7 mg) was 1 n and the “subjects with TEAE headache” value ([1]; MAD part 2, 2 mg) was 1 n. For the same molecule, the “Any TEAE” value ([1]; 10 mg, n=8) was 3 (37.5) n (%), the “Drug-related TEAE” value ([1]; 10 mg, n=8) was 2 (25.0) n (%) and the “Number of TEAEs” value ([1]; 10 mg, n=8) was 3. For the same molecule, the “Number of drug-related TEAEs” value ([1]; 10 mg, n=8) was 2, the “TEAE: Constipation” value ([1]; 10 mg, n=8) was 0 n (%) and the “TEAE: Gastrointestinal disorders” value ([1]; 10 mg, n=8) was 0 n (%). The “TEAE: General disorders and administration site conditions” value ([1]; 10 mg, n=8) was 0 n (%), the “TEAE: Headache” value ([1]; 10 mg, n=8) was 0 n (%) and the “TEAE: Medical device site reaction” value ([1]; 10 mg, n=8) was 0 n (%). For the same molecule, the “TEAE: Nervous system disorders” value ([1]; 10 mg, n=8) was 0 n (%), the “TEAE: Skin and subcutaneous tissue disorders” value ([1]; 10 mg, n=8) was 1 (12.5) n (%) and the “Any TEAE” value ([1]; 20 mg, n=25) was 14 (56.0) n (%). The “Drug-related TEAE” value ([1]; 20 mg, n=25) was 9 (36.0) n (%), the “Number of TEAEs” value ([1]; 20 mg, n=25) was 21 and the “Number of drug-related TEAEs” value ([1]; 20 mg, n=25) was 12. For the same molecule, the “TEAE: Constipation” value ([1]; 20 mg, n=25) was 1 (4.0) n (%), the “TEAE: Gastrointestinal disorders” value ([1]; 20 mg, n=25) was 1 (4.0) n (%) and the “TEAE: General disorders and administration site conditions” value ([1]; 20 mg, n=25) was 3 (12.0) n (%). For the same molecule, the “TEAE: Headache” value ([1]; 20 mg, n=25) was 5 (20.0) n (%), the “TEAE: Medical device site reaction” value ([1]; 20 mg, n=25) was 2 (8.0) n (%) and the “TEAE: Nervous system disorders” value ([1]; 20 mg, n=25) was 9 (36.0) n (%). For the same molecule, the “TEAE: Skin and subcutaneous tissue disorders” value ([1]; 20 mg, n=25) was 0 n (%), the “Any TEAE” value ([1]; 50 mg, n=16) was 6 (37.5) n (%) and the “Drug-related TEAE” value ([1]; 50 mg, n=16) was 4 (25.0) n (%). The “Number of TEAEs” value ([1]; 50 mg, n=16) was 12, the “Number of drug-related TEAEs” value ([1]; 50 mg, n=16) was 6 and the “TEAE: Constipation” value ([1]; 50 mg, n=16) was 2 (12.5) n (%). The “TEAE: Gastrointestinal disorders” value ([1]; 50 mg, n=16) was 2 (12.5) n (%), the “TEAE: General disorders and administration site conditions” value ([1]; 50 mg, n=16) was 1 (6.3) n (%) and the “TEAE: Headache” value ([1]; 50 mg, n=16) was 3 (18.8) n (%). The “TEAE: Medical device site reaction” value ([1]; 50 mg, n=16) was 1 (6.3) n (%), the “TEAE: Nervous system disorders” value ([1]; 50 mg, n=16) was 3 (18.8) n (%) and the “TEAE: Skin and subcutaneous tissue disorders” value ([1]; 50 mg, n=16) was 2 (12.5) n (%). For the same molecule, the “Any TEAE” value ([1]; ASP3662 total (10-50 mg), n=49) was 23 (46.9) n (%), the “Drug-related TEAE” value ([1]; ASP3662 total (10-50 mg), n=49) was 15 (30.6) n (%) and the “Number of TEAEs” value ([1]; ASP3662 total (10-50 mg), n=49) was 36. The “Number of drug-related TEAEs” value ([1]; ASP3662 total (10-50 mg), n=49) was 20, the “TEAE: Constipation” value ([1]; ASP3662 total (10-50 mg), n=49) was 3 (6.1) n (%) and the “TEAE: Gastrointestinal disorders” value ([1]; ASP3662 total (10-50 mg), n=49) was 3 (6.1) n (%). For the same molecule, the “TEAE: General disorders and administration site conditions” value ([1]; ASP3662 total (10-50 mg), n=49) was 4 (8.2) n (%), the “TEAE: Headache” value ([1]; ASP3662 total (10-50 mg), n=49) was 8 (16.3) n (%) and the “TEAE: Medical device site reaction” value ([1]; ASP3662 total (10-50 mg), n=49) was 3 (6.1) n (%). The “TEAE: Nervous system disorders” value ([1]; ASP3662 total (10-50 mg), n=49) was 12 (24.5) n (%), the “TEAE: Skin and subcutaneous tissue disorders” value ([1]; ASP3662 total (10-50 mg), n=49) was 3 (6.1) n (%) and the “deaths, TEAEs leading to discontinuation, serious or drug-related TEAEs” value ([1]; both SAD and MAD studies) was “No deaths, TEAEs leading to discontinuation, serious TEAEs”. For the same molecule, the “potentially clinically significant orthostatic pulse rate measurements” value ([1]; elderly subjects who received ASP3662) was 44.4%, the “overall safety and tolerability” value ([1]; multiple oral doses up to 50 mg for 14 days) was “safe and well tolerated” and the Ki (human 11β‐HSD1) was 5.3 nM. It also gave a Cmax ([2]; 1 mg, Mean (SD), single oral dose 1 mg, n=6) of 0.0433 ng/mL, a Cmax ([2]; 1 mg, Min–max, single oral dose 1 mg, n=6) of less than 0.14 ng/mL and a Tmax ([2]; 1 mg, Median, single oral dose 1 mg, n=2) of 0.75 h. The Tmax ([2]; 1 mg, Min–max, single oral dose 1 mg, n=2) was 0.5 to 1 h, the Cmax ([2]; 3 mg, Mean (SD), single oral dose 3 mg, n=6) was 3.54 ng/mL and the Cmax [2, 4] was 1.6 ng/mL. For the same molecule, the Cmax [2, 5] was 0.38 to 9.24 ng/mL, the Tmax [2, 4] was 2.5 h and the Tmax [2, 5] was 1 to 4.02 h. It also gave an AUC(0-inf) [2, 6] of 405 ng·h/mL, an AUC(0-inf) [2, 7] of 410 ng·h/mL and an AUC(0-inf) [2, 8] of 169 to 660 ng·h/mL. It also gave a Cmax [2, 6] of 28 ng/mL, a Cmax [2, 7] of 30.5 ng/mL and a Cmax [2, 8] of 10.8 to 43.7 ng/mL. The Tmax [2, 7] was 1.75 h, the Tmax [2, 8] was 1 to 4 h and the half-life [2, 6] was 37.7 h. The half-life [2, 7] was 37.9 h, the half-life [2, 8] was 28.5 to 46.3 h and the AUC(0-inf) [2, 9] was 858 ng·h/mL. For the same molecule, the AUC(0-inf) [2, 10] was 953 ng·h/mL, the AUC(0-inf) [2, 11] was 620 to 1000 ng·h/mL and the Cmax ([2]; 10 mg, Mean (SD), single oral dose 10 mg, n=6) was 64 ng/mL. For the same molecule, the Cmax [2, 12] was 60.9 ng/mL, the Cmax [2, 13] was 49 to 93.6 ng/mL and the Tmax [2, 12] was 1.75 h. The Tmax [2, 13] was 1 to 6 h, the half-life [2, 9] was 19.5 h and the half-life [2, 10] was 21.9 h. For the same molecule, the half-life [2, 11] was 13.7 to 23 h, the AUC(0-inf) [2, 14] was 3620 ng·h/mL and the AUC(0-inf) [2, 15] was 3370 ng·h/mL. The AUC(0-inf) [2, 16] was 1630 to 6770 ng·h/mL, the Cmax [2, 14] was 258 ng/mL and the Cmax [2, 15] was 239 ng/mL. The Cmax [2, 16] was 151 to 386 ng/mL, the Tmax [2, 15] was 3.5 h and the Tmax [2, 16] was 1.5 to 4 h. It also gave a half-life [2, 14] of 17.6 h, a half-life [2, 15] of 17.4 h and a half-life [2, 16] of 14.5 to 20.2 h. The AUC(0-inf) [2, 17] was 8190 ng·h/mL, the AUC(0-inf) [2, 18] was 8460 ng·h/mL and the AUC(0-inf) [2, 19] was 5440 to 12500 ng·h/mL. The Cmax [2, 17] was 595 ng/mL, the Cmax [2, 18] was 566 ng/mL and the Cmax [2, 19] was 439 to 865 ng/mL. The Tmax [2, 18] was 3.5 h, the Tmax [2, 19] was 2 to 4 h and the half-life [2, 17] was 14.8 h. For the same molecule, the half-life [2, 18] was 14.6 h, the half-life [2, 19] was 13.1 to 17.3 h and the “CL/F, Mean (SD)” value ([2]; single oral dose 6 mg, n=6) was 18.38 (9.909) L/hour. The “CL/F, Median” value ([2]; single oral dose 6 mg, n=6) was 15.62 L/h, the “CL/F, Min–max” value ([2]; single oral dose 6 mg, n=6) was 9.09 to 35.4 L/h and the “CL/F, Mean (SD)” value ([2]; single oral dose 10 mg, n=3) was 12.20 (3.403) L/hour. The “CL/F, Median” value ([2]; single oral dose 10 mg, n=3) was 10.49 L/h, the “CL/F, Min–max” value ([2]; single oral dose 10 mg, n=3) was 9.99 to 16.1 L/h and the “CL/F, Mean (SD)” value ([2]; single oral dose 30 mg, n=6) was 10.05 (4.856) L/hour. For the same molecule, the “CL/F, Median” value ([2]; single oral dose 30 mg, n=6) was 9.012 L/h, the “CL/F, Min–max” value ([2]; single oral dose 30 mg, n=6) was 4.43 to 18.4 L/h and the “CL/F, Mean (SD)” value ([2]; single oral dose 60 mg, n=6) was 7.933 (2.407) L/hour. For the same molecule, the “CL/F, Median” value ([2]; single oral dose 60 mg, n=6) was 7.091 L/h, the “CL/F, Min–max” value ([2]; single oral dose 60 mg, n=6) was 4.81 to 11.0 L/h and the “minimal pharmacological active oral dose” value [3] was 0.03 mg/kg.
